Compound activity (PubChem)
A selection: hits, their analogues and other compounds. The true share with any hit is near 0.79%.
hIAP block: human IAP inhibition; P09923; purified IAP, CDP-Star luminescence, 30 min; inhibition, % at 10 µM; 0.12% of 330,000 active; AID 2544;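 active = inhibition reaching a set limit with compound at 10 µM in the primary screen, cut at about 35% in these data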;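 also: plate controls were DMSO wells with enzyme for no effect and no-enzyme buffer wells for full effect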
Target sequence (P09923 whole entry, looked up): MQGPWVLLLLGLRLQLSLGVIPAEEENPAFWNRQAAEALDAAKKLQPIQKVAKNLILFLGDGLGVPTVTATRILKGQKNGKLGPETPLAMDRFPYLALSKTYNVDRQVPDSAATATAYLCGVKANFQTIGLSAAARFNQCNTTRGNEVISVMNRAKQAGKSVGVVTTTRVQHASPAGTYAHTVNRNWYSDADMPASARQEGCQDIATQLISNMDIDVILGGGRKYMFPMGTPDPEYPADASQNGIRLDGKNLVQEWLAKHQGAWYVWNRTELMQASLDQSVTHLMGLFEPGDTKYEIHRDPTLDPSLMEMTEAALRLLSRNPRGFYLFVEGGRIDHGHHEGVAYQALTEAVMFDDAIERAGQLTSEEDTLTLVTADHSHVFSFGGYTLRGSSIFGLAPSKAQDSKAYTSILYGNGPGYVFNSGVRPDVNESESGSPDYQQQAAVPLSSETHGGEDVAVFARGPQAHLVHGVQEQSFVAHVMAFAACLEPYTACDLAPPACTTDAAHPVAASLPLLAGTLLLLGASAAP
bIAP inh: intestinal alkaline phosphatase (bovine) inhibition; inhibition, % at 20 µM; purified bovine IAP, CDP-star luminescence, 30 min; 190,000 tested, under 10 active;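 active = over 50% inhibition of intestinal alkaline phosphatase at 20 µM in the single-dose screen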
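Assay system – bovine IAP enzyme · Quantity – bovine IAP at 1/65,000,000 final dilution · Detection – CDP-star luminescence signal · Times – 30 min reaction at room temperature · Also added – CDP-star substrate at 30 µM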
hIAP act: increases human intestinal alkaline phosphatase activity | activation factor at 10 µM | P09923 | 0.16% of 330,000 active | AID 2524 | purified human IAP, CDP-Star luminescence, 30 min; stronger effect = higher value; 1 = vehicle-only enzyme, 0 = enzyme-free background;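 active = activation factor of the enzyme at least 2-fold when tested at 20 µM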
bIAP activator: intestinal alkaline phosphatase (bovine) activation. purified bovine IAP, CDP-star luminescence, 30 min; stronger effect = higher value; fold of DMSO-control signal, blank-subtracted. activation factor at 20 µM. 0.17% of 200,000 active. AID 1016;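 active = activation factor of 2 or more at 20 µM, a signal rise over negative controls twice the positive control's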
mIAP block: blocks mouse intestinal alkaline phosphatase | inhibition, % at 10 µM | 0.2% of 330,000 active | purified mouse IAP, CDP-Star luminescence, 30 min;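 active = inhibition of at least 40% at 10 µM in the primary screen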;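 also: plate controls were DMSO with enzyme for no effect and no enzyme wells for full effect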
mIAP activ: increases mouse intestinal alkaline phosphatase activity; muIAP, CDP-Star luminescence, 30 min; stronger effect = higher value; 1 = vehicle-only enzyme signal, 0 = enzyme-free wells; activation factor at 10 µM; 0.24% of 330,000 active;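 active = activation factor of at least 2 at 20 µM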
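Assay system: mouse IAP enzyme; Reagent: CDP-Star chemiluminescent phosphatase substrate; Compound: DMSO-dissolved test compounds; Incubation: 30 min, room temperature; Technique: luminescence from enzymatic CDP-Star hydrolysis; Controls: DMSO-only wells and no-enzyme negative control.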
hIAP act conf: human IAP activation confirmation. 10% of 880 active. AID 434926. shares compounds with hIAP act. activation (%Activity, negative = activation), % at 8.3 µM. purified IAP, CDP-Star luminescence, 30 min; stronger effect = lower value;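 active = at least twofold enzyme activation in any of six single-dose repeats, which the averaged readout prints as negative percent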
mIAP inh conf: mouse IAP inhibition confirmation; 4.7% of 11,000 active; inhibition, % at 10 µM; purified mouse IAP, CDP-Star luminescence, 30 min; AID 434971; shares compounds with mIAP block;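 active = inhibition of at least 40% at 10 µM in either of the two replicates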;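 also: plate controls were DMSO wells with enzyme for no effect and buffer wells lacking enzyme for full effect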
Numbers without * were called inactive; . = no result shown.

SMILES	hIAP block	bIAP inh	hIAP act	bIAP activator	mIAP block	mIAP activ	hIAP act conf	others
CN=c1scc(-c2ccco2)n1/N=C/c1ccc(O)c(O)c1	35*	9	0.65	0.9	55*	0.45	-22	mIAP inh conf=63*
Cc1ccc(CNC(=O)c2cc(-c3ccccc3)nn2Cc2cc(C)no2)cc1	0	.	1	.	-122	2.2*	.	mIAP inh conf=-126
Cc1cc(-n2c(SCC(=O)Nc3ccc(F)c(F)c3)nc3n[nH]c(C)c3c2=N)ccc1Cl	-107	.	2.1*	.	-14	1.1	-40
COc1ccc(C(C(=O)NC2CCCC2)N(C(=O)c2snc(-c3ccc(F)cc3)c2N)c2ccc(F)cc2)cc1 (configuration not stated)	-6	5	1.1	0.9	8	0.92	.
CCCCOc1ccc(C(=O)NCC(=O)NCC2CCCO2)cc1 (configuration not stated)	-13	.	1.1	.	-9	1.1	.
CC1Cc2c([nH]c3ccccc23)C(=O)N1 (configuration not stated)	-13	.	1.1	.	-13	1.1	.
CCCCn1c(N)c(N(CC(C)C)C(=O)CCCc2nc3ccccc3s2)c(=O)[nH]c1=O	-4	.	1	.	3	0.97	.
Cc1cc2nc3s/c(=C/c4ccc(-c5ccccc5C(=O)O)o4)c(=O)n3c2cc1C	23	.	0.77	.	14	0.86	.
Cc1ccsc1/C=N/N1CCN(Cc2ccccc2)CC1	0	-13	1	1.1	2	0.98	.
Cc1cc(Br)ccc1SCC(=O)OC/C(O)=C(\C#N)c1nc2ccccc2[nH]1	-140	.	2.4*	.	13	0.87	-67*
CN(C)c1ccc(/C=C2/C=C(c3ccc4c(c3)CCCC4)OC2=O)cc1	43*	.	0.57	.	33	0.67	4
CSCCC(NC(=O)COc1ccccc1)C(=O)NCCOc1ccc(C)cc1 (configuration not stated)	-23	.	1.2	.	4	0.96	.
COc1ccc(C(=O)NC(=S)NNC(=O)c2ccccc2O)cc1	-134	.	2.3*	.	27	0.73	-8
CC(C)(C)NC(=O)C(=O)NNC(=O)COc1ccccc1	-107	-6	2.1*	1.1	8	0.92	39
COc1ccc(C(=O)COC(=O)CCN=C2NS(=O)(=O)c3ccccc32)c(OC)c1	10	.	0.9	.	-5	1	.
NC(=O)c1nc(-c2ccco2)nc2c1[nH]c(=O)n2-c1ccc(Cl)c(Cl)c1	-105	.	2.1*	.	29	0.71	-68
CN(C)S(=O)(=O)N1CCCC(C(=O)c2ccc(-c3ccccc3)c(F)c2)C1 (configuration not stated)	-8	-8	1.1	1.1	11	0.89	.
O=C(Nc1nc(-c2ccco2)c(-c2ccco2)s1)c1ccc(F)cc1F	8	.	0.92	.	51*	0.49	.	mIAP inh conf=60*
CCCCCC(=O)Cc1cc(O)cc2c1C(=O)Oc1cc(O)c(C(=O)O)c(CCCCC)c1O2	40*	.	0.6	.	21	0.79	-40
O=C(NCc1cccnc1)c1cc2ccccc2oc1=O	0	1	1	1	-6	1.1	.
COC(=O)c1[nH]c2ccccc2c1NC(=O)CN1CCCCCC1	-7	-17	1.1	1.2	4	0.96	.
Cc1nc2c3ccccc3nc(NNC(=O)CCC(=O)NCCC(C)C)n2n1	-111	-10	2.1*	1.1	14	0.86	-64*
CCOc1ccc(NC(=O)CN(C)C(=O)CN2C(=O)c3ccc([N+](=O)[O-])cc3C2=O)cc1OCC	-12	.	1.1	.	-1	1	.
COc1ccc(CCNC(=O)CCCCC(=O)NCCc2ccc(OC)cc2)cc1	2	.	0.98	.	10	0.9	.
O=C1CCCc2ccccc2N1	-22	-2	1.2	1	4	0.96	.
SMILES	hIAP block	bIAP inh	hIAP act	bIAP activator	mIAP block	mIAP activ	hIAP act conf	others
COc1ccc(C(=O)NC(=S)Nc2nc(-c3ccc(OC)c(Br)c3)cs2)cc1Br	38*	.	0.62	.	16	0.84	1
CSCCC(NC(=O)c1ccccc1Br)C(=O)NNC(=O)c1csc(N2CCOCC2)n1 (configuration not stated)	-110	.	2.1*	.	6	0.94	-6
Cc1c(/C=N/NC(=O)c2cc(Br)ccc2O)c(=O)n(C)c(=O)n1C	-114	.	2.1*	.	2	0.98	-35
COc1ccc(C(=O)NNC(=S)NC(=O)/C=C/c2cccs2)cc1	-25	-9	1.3	1.1	21	0.79	.
Cc1ccc(CN(C)c2ccc(S(=O)(=O)N3CCCC3)cn2)cc1	36*	.	0.64	.	-1	1	-34
CC(C)Cc1ccc(CN2CCC(n3nccc3NC(=O)C3CCCC3)CC2)cc1	-232	.	3.3*	.	-143	2.4*	5	mIAP inh conf=-98
Cc1ccc(C)c(CN2CCC(n3nccc3NC(=O)CCCc3ccccc3)CC2)c1	-164	.	2.6*	.	-138	2.4*	-61	mIAP inh conf=-131
CCC(=O)N1c2ccc(S(=O)(=O)N3CCN(c4ccc([N+](=O)[O-])cc4)CC3)cc2CC1C (configuration not stated)	11	.	0.89	.	11	0.89	.
N#C/C(=N\Nc1ccc([N+](=O)[O-])cc1)C(N)=S	35*	.	0.65	.	34	0.66	-9
COC(=O)C(N)Cc1ccc(O)c(O)c1 (configuration not stated)	21	17	0.79	0.8	24	0.76	.
O=C(N/N=C/c1ccc(O)cc1O)c1ccc(NC(=O)C2CCCCC2)cc1	-97	.	2	.	10	0.9	.
CCOC(=O)c1c(C)[nH]c(C(=O)N/N=C\c2ccccc2O)c1C	.	-18	.	1.2	.	.	.
Cc1ccsc1C(=O)NNC(=S)NC1CCCCC1	-127	.	2.3*	.	3	0.97	49
C=CCn1c(SCC(=O)NC2CC2)nnc1-c1cccc(OC)c1	41*	.	0.59	.	-8	1.1	-18
CC(C)CN1C(=O)C(=O)N(CC(=O)c2ccc3c(c2)CCCC3)C1=O	-6	.	1.1	.	-6	1.1	.
N#C/C(=C\c1ccc(O)c(O)c1)C(=O)c1ccc(O)c(O)c1	37*	.	0.63	.	87*	0.13	74	mIAP inh conf=86*
O=c1oc(-c2ccc(O)c(O)c2)cc2cc(O)cc(O)c12	69*	.	0.31	.	35	0.65	25
O=C(Nc1ccc(Cl)c(Cl)c1)Oc1ccc(NC(=O)c2ccco2)cc1	-100	0	2*	1	-120	2.2*	-70
CC(=O)Nc1cccc(C(=O)NNC(=O)c2n[nH]c(=O)c3ccccc23)c1	-133	.	2.3*	.	13	0.87	-125*
Cc1ccc(NC(=S)Nc2ccc(OC(F)F)c(Cl)c2)cc1Cl	.	22	.	0.8	.	.	.
Cc1ccc(C(=O)NNC(=O)CCCCC(=O)NNC(=O)c2ccc(C)cc2)cc1	-131	.	2.3*	.	-4	1	-23
